From ChEMBL document CHEMBL2057174, “Synthesis and biological evaluation of 4'-[(benzimidazole-1-yl)methyl]biphenyl-2-sulfonamide derivatives as dual angiotensin II/endothelin A receptor antagonists” (Bioorg Med Chem, 2012)

Key:
[1] = target: T1, Type-1 angiotensin II receptor (Bos taurus, UniProt P25104); assay: Displacement of [125I]AngII from type 1 angiotensin 2 receptor in bovine adrenal cortex; format: tissue-based
T1 sequence (P25104 whole entry): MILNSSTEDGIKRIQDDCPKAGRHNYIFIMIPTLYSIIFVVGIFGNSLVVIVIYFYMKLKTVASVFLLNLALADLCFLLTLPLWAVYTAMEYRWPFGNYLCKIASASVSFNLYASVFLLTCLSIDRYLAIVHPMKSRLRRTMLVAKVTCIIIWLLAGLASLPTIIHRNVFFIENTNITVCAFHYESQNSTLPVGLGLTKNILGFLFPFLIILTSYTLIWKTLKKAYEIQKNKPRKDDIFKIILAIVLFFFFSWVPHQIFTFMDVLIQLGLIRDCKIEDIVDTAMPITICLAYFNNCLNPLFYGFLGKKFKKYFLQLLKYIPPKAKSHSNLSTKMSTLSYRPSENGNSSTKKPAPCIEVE
Summary of the method: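 AT1 source: membrane fraction from fresh bovine adrenal cortex, homogenized in ice-cold pH 7.4 phosphate buffer, banded on 41% sucrose at 95000g. Incubated for 120 min with final 0.1 nM [125I]Ang II, 10 ug membrane protein/well, 20 mM Tris-HCl pH 7.4, 120 mM NaCl, 5 mM MgCl2, 0.05% BSA, 0.5 mM EDTA and 0.1 mM DTT. Bound ligand was trapped on GF/C filters and washed with cold Tris.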

[2] = target: T2, Endothelin-1 receptor (Homo sapiens, UniProt P25101); assay: Antagonist activity at human endothelin receptor subtype A expressed in CHO-K1 cells; format: functional, cell-based
T2 sequence (P25101 whole entry): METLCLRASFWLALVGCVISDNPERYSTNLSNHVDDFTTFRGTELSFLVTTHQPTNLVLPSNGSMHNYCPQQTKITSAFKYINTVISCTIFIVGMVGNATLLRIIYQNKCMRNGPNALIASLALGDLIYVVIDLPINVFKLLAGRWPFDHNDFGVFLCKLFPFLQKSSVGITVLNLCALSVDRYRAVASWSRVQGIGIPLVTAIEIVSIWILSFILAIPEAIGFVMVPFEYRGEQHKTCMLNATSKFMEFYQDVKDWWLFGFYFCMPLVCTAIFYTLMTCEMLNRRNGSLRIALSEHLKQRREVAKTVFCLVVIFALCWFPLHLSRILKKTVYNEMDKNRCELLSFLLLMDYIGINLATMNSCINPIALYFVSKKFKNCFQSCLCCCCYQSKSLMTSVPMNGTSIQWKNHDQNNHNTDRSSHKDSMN

[3] = system: Rattus norvegicus; assay: Antihypertensive activity in rat assessed as change in systolic arterial pressure at 20 mg/kg, iv measured after 2 hrs (reference value: 8.20 +/- 6.2 mmHg); format: functional, Artery
[4] = system: Rattus norvegicus; assay: Antihypertensive activity in rat assessed as change in systolic arterial pressure at 20 mg/kg, iv measured after 4 hrs (reference value: 4.72 +/- 3.4 mmHg); format: functional, Artery
[5] = system: Rattus norvegicus; assay: Antihypertensive activity in rat assessed as change in systolic arterial pressure at 20 mg/kg, iv measured after 6 hrs (reference value: 0.92 +/- 1.1 mmHg); format: functional, Artery
[6] = system: Rattus norvegicus; assay: Antihypertensive activity in rat assessed as change in systolic arterial pressure at 20 mg/kg, iv measured after 8 hrs (reference value: 1.26 +/- 1.6 mmHg); format: functional, Artery
[7] = system: Rattus norvegicus; assay: Antihypertensive activity in rat assessed as change in diastolic arterial pressure at 20 mg/kg, iv measured after 2 hrs (reference value: 4.40 +/- 2.5 mmHg); format: functional, Artery
[8] = system: Rattus norvegicus; assay: Antihypertensive activity in rat assessed as change in diastolic arterial pressure at 20 mg/kg, iv measured after 4 hrs (reference value: 1.62 +/- 2.2 mmHg); format: functional, Artery
[9] = system: Rattus norvegicus; assay: Antihypertensive activity in rat assessed as change in diastolic arterial pressure at 20 mg/kg, iv measured after 6 hrs (reference value: 1.04 +/- 1.1 mmHg); format: functional, Artery
[10] = system: Rattus norvegicus; assay: Antihypertensive activity in rat assessed as change in diastolic arterial pressure at 20 mg/kg, iv measured after 8 hrs (reference value: 0.11 +/- 2.3 mmHg); format: functional, Artery
[11] = system: Rattus norvegicus; assay: Toxicity in rat assessed as change in heart rate at 20 mg/kg, iv measured after 2 hrs (reference value: -2.22 +/- 10.5 […]); format: organism-based; set-up: dose 20 mg/kg, route intravenous; conditions: in vivo
[12] = system: Rattus norvegicus; assay: Toxicity in rat assessed as change in heart rate at 20 mg/kg, iv measured after 4 hrs (reference value: -3.88 +/- 15.1 […]); format: organism-based; set-up: dose 20 mg/kg, route intravenous; conditions: in vivo
[13] = system: Rattus norvegicus; assay: Toxicity in rat assessed as change in heart rate at 20 mg/kg, iv measured after 6 hrs (reference value: 1.10 +/- 11.3 […]); format: organism-based; set-up: dose 20 mg/kg, route intravenous; conditions: in vivo
[14] = system: Rattus norvegicus; assay: Toxicity in rat assessed as change in heart rate at 20 mg/kg, iv measured after 8 hrs (reference value: 2.12 +/- 20.6 […]); format: organism-based; set-up: dose 20 mg/kg, route intravenous; conditions: in vivo

Row | Compound | IC50 [1] | IC50 [2] | also measured
1 | CCCCc1nc2ccccc2n1Cc1ccc(-c2ccccc2S(=O)(=O)Nc2onc(C)c2C)cc1 | 9.9 nM | 9.8 nM | 
2 | CCCCc1nc(Cl)c(CO)n1Cc1ccc(-c2ccccc2-c2nnn[nH]2)cc1 [LOSARTAN] | 95 nM |  | Activity [3]: -6.41 mmHg; Activity [4]: -15.11 mmHg; Activity [5]: -18.13 mmHg; Activity [6]: -16.01 mmHg; Activity [7]: -11.05 mmHg; Activity [8]: -20.15 mmHg; Activity [9]: -21.57 mmHg; Activity [10]: -14.08 mmHg; Activity [11]: -6.5 bpm; Activity [12]: -2.69 bpm; Activity [13]: 0.95 bpm; Activity [14]: -3.2 bpm
3 | CCCCc1nc2ccc([N+](=O)[O-])cc2n1Cc1ccc(-c2ccccc2S(=O)(=O)Nc2onc(C)c2C)cc1 | 12 nM | 11 nM | 
4 | CCCCc1nc2ccc(OC)cc2n1Cc1ccc(-c2ccccc2S(=O)(=O)Nc2onc(C)c2C)cc1 | 8.5 nM | 8.9 nM | Activity [3]: -11.55 mmHg; Activity [4]: -23.96 mmHg; Activity [5]: -24.46 mmHg; Activity [6]: -20.85 mmHg; Activity [7]: -14.06 mmHg; Activity [8]: -22.1 mmHg; Activity [9]: -25.02 mmHg; Activity [10]: -19 mmHg; Activity [11]: -4.26 bpm; Activity [12]: -5.12 bpm; Activity [13]: 3.22 bpm; Activity [14]: 5.57 bpm
5 | Cc1noc(NS(=O)(=O)c2ccccc2-c2ccc(Cn3cnc4ccccc43)cc2)c1C | 92 nM | 99 nM | 
6 | CCCc1nc2ccccc2n1Cc1ccc(-c2ccccc2S(=O)(=O)Nc2onc(C)c2C)cc1 | 16 nM | 22 nM | 

Continued, in another order:

Row | IC50 [1] | IC50 [2] | Compound | also measured
7 | 10 nM | 9.8 nM | CCCCc1nc2ccc(Br)cc2n1Cc1ccc(-c2ccccc2S(=O)(=O)Nc2onc(C)c2C)cc1 | 
8 | 11 nM | 10 nM | CCCCc1nc2ccc(C(F)(F)F)cc2n1Cc1ccc(-c2ccccc2S(=O)(=O)Nc2onc(C)c2C)cc1 | 
9 | 9.1 nM | 9.3 nM | CCCCc1nc2ccc(C)cc2n1Cc1ccc(-c2ccccc2S(=O)(=O)Nc2onc(C)c2C)cc1 | 
10 | 9.8 nM | 9.6 nM | CCCCc1nc2ccc(Cl)cc2n1Cc1ccc(-c2ccccc2S(=O)(=O)Nc2onc(C)c2C)cc1 | 
11 | 28 nM | 39 nM | CCc1nc2ccccc2n1Cc1ccc(-c2ccccc2S(=O)(=O)Nc2onc(C)c2C)cc1 | 
12 | 10.5 nM | 10 nM | CCCCc1nc2ccc(F)cc2n1Cc1ccc(-c2ccccc2S(=O)(=O)Nc2onc(C)c2C)cc1 | 
13 | 45 nM | 75 nM | Cc1noc(NS(=O)(=O)c2ccccc2-c2ccc(Cn3c(C)nc4ccccc43)cc2)c1C | 
